Laboratory results published in ChEMBL document CHEMBL1122513, “Synthesis and antiviral activity of carbocyclic analogues of 2'-deoxyribofuranosides of 2-amino-6-substituted-purines and of 2-amino-6-substituted-8-azapurines” (J Med Chem, 1984).
Values after ≈ are worked out from the molar mass of the structure shown. Values joined by “and” are separate entries in the source; they are usually repeats but may differ in a detail not shown here. Equal values may be shown once.

What was measured:
Vaccinia virus = assay: In vitro for antiviral activity in secondary cultures of rabbit kidney cells infected with vaccinia virus; assay type: functional, Orthopoxvirus vaccinia
Human alphaherpesvirus 1 [1] = assay: Concentration required to inhibit HSV type 1 strain HF induced cytopathogenic affects by 50%; assay type: functional
Human alphaherpesvirus 1 [2] = assay: In vitro antiviral activity in secondary cultures of rabbit kidney cells infected with HSV type 1 strain HF; assay type: functional
Human alphaherpesvirus 2 [3] = assay: Concentration required to inhibit HSV type 2 strain MS induced cytopathogenic affects by 50%; assay type: functional
Procedure, shortened: (§1)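 Inhibition of cytopathogenic effect caused by HSV-1 strain 377 or HSV-2 strain MS, replicating in secondary rabbit kidney cell cultures or in Vero cells. MIC₅₀ is the concentration giving 50% inhibition of virus-induced CPE. Ranges are pooled from several tests in either host cell type.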

Human alphaherpesvirus 1 [4] = assay: In vitro antiviral activity in secondary cultures of rabbit kidney cells infected with HSV type 1 strain 377; assay type: functional
Procedure, shortened: (§2)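 Scored as a virus rating (VR) from inhibition of CPE caused by HSV-1 strain 377 or HSV-2 strain MS in secondary rabbit kidney cultures or Vero cells. VR ≥1.0 means definite activity, 0.5-0.9 marginal to moderate, and <0.5 usually none. Ranges are pooled from several tests.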

Human alphaherpesvirus 2 [5] = assay: In vitro antiviral activity in secondary cultures of rabbit kidney cells infected with HSV type 2 strain MS; assay type: functional; procedure, shortened: as §2
[6] = Compound was evaluated for cytotoxicity to KB cells (derived from human epidermoid carcinoma); assay type: cell-based; settings: read-out: ED50 (the source's name)
Procedure, shortened: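 KB cells grown in culture and tested under the National Cancer Institute cytotoxicity protocol. The value is reported as ED50 in mcg/mL.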

Mus musculus [7] = assay: Antineoplastic activity of compound in mice inoculated with 10e 5 L1210 leukemia cells was measured as T/C after ip administration of 100 […]; assay type: functional
Procedure, shortened: (§3)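 L1210 leukemia, 10⁵ cells inoculated intraperitoneally into mice on day 0, following NCI protocols. Compound given intraperitoneally as a solution or suspension once daily on days 1-9. T/C % compares lifespan of treated mice with untreated leukemic control mice.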

Human alphaherpesvirus 1 [8] = assay: Concentration required to inhibit HSV type 1 strain 377 induced cytopathogenic affects by 50%; assay type: functional; procedure, shortened: as §1
L1210 [9] = assay: Antineoplastic activity of compound in mice inoculated with 10e 5 L1210 leukemia cells was measured as weight change after ip administration of 100 […]; assay type: functional, Mus musculus
Procedure, shortened: (§4)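 Mice received 10⁵ L1210 leukemia cells ip on day 0, then compound ip as a solution or suspension q.d. days 1-9, following NCI protocols. Weight-change difference is the mean weight change of treated mice minus that of untreated leukemic controls, both measured on day 5.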

Mus musculus [10] = assay: Antineoplastic activity of compound in mice inoculated with 10e 5 L1210 leukemia cells was measured as T/C after ip administration of 200 mg/kg; assay type: functional; settings: route intraperitoneal; procedure, shortened: as §3
L1210 [11] = assay: Antineoplastic activity of compound in mice inoculated with 10e 5 L1210 leukemia cells was measured as weight change after ip administration of 100 mg/kg; assay type: functional, Mus musculus; settings: route intraperitoneal; procedure, shortened: as §4
Mus musculus [12] = assay: Antineoplastic activity of compound in mice inoculated with 10e 5 L1210 leukemia cells was measured as T/C after ip administration of 100 mg/kg; assay type: functional; settings: route intraperitoneal; procedure, shortened: as §3
L1210 [13] = assay: Antineoplastic activity of compound in mice inoculated with 10e 5 L1210 leukemia cells was measured as weight change after ip administration of 200 mg/kg; assay type: functional, Mus musculus; settings: route intraperitoneal; procedure, shortened: as §4
L1210 [14] = assay: Antineoplastic activity of compound in mice inoculated with 10e 5 L1210 leukemia cells was measured as weight change after ip administration of 50 […]; assay type: functional, Mus musculus; procedure, shortened: as §4
Mus musculus [15] = assay: Antineoplastic activity of compound in mice inoculated with 10e 5 L1210 leukemia cells was measured as T/C after ip administration of 25 […]; assay type: functional; procedure, shortened: as §3
L1210 [16] = assay: Antineoplastic activity of compound in mice inoculated with 10e 5 L1210 leukemia cells was measured as weight change after ip administration of 25 […]; assay type: functional, Mus musculus; procedure, shortened: as §4
L1210 [17] = assay: Antineoplastic activity of compound in mice inoculated with 10e 5 L1210 leukemia cells was measured as weight change after ip administration of 200 […]; assay type: functional, Mus musculus; procedure, shortened: as §4
Mus musculus [18] = assay: Antineoplastic activity of compound in mice inoculated with 10e 5 L1210 leukemia cells was measured as T/C after ip administration of 50 […]; assay type: functional; procedure, shortened: as §3
Mus musculus [19] = assay: Antineoplastic activity of compound in mice inoculated with 10e 5 L1210 leukemia cells was measured as T/C after ip administration of 200 […]; assay type: functional; procedure, shortened: as §3
Human alphaherpesvirus 2 [20] = assay: In vitro antiviral activity in secondary cultures of rabbit kidney cells against HSV type 2 strain MS; 1.6-2.3; assay type: functional; procedure, shortened: as §2
Human alphaherpesvirus 2 [21] = assay: Concentration required to inhibit HSV type 2 strain MS induced cytopathogenic affects by 50%; 6.4-30; assay type: functional; procedure, shortened: as §1
Human alphaherpesvirus 1 [22] = assay: Concentration required to inhibit HSV type 1 strain 377 induced cytopathogenic affects by 50%; 6.4-9.8; assay type: functional; procedure, shortened: as §1
Human alphaherpesvirus 1 [23] = assay: In vitro antiviral activity in secondary cultures of rabbit kidney cells against HSV type 1 strain 377; 2.5-3.1; assay type: functional; procedure, shortened: as §2
L1210 [24] = assay: Antineoplastic activity of compound in mice inoculated with 10e 5 L1210 leukemia cells was measured as weight change after ip administration of 50 mg/kg; assay type: functional, Mus musculus; settings: route intraperitoneal; procedure, shortened: as §4
Human alphaherpesvirus 1 [25] = assay: In vitro antiviral activity in secondary cultures of rabbit kidney cells against HSV type 1 strain 377; assay type: functional; procedure, shortened: as §2
Mus musculus [26] = assay: Antineoplastic activity of compound in mice inoculated with 10e 5 L1210 leukemia cells was measured as T/C after ip administration of 50 mg/kg; assay type: functional; settings: route intraperitoneal; procedure, shortened: as §3
[27] = Human alphaherpesvirus 1, read-out: MIC50

Row | SMILES | MIC50 (Human alphaherpesvirus 2 [3]) [µg/mL] | Virus rating (Human alphaherpesvirus 1 [4]) | Virus rating (Human alphaherpesvirus 2 [5]) | CC50 [6] [µg/mL] | T/C (Mus musculus [7]) [%] | MIC50 (Human alphaherpesvirus 1 [8]; [27]) [µg/mL] | Weight change (L1210 [9]) [g] | also measured
1 | OCC1CC(n2nnc3c(O)ncnc32)C(O)C1O (stereo unspecified) |  |  |  |  |  |  |  | Virus rating (Vaccinia virus): 1.2; MIC50 (Human alphaherpesvirus 1 [1]; [27]): 298 µg/mL (≈ 1120 µM); Virus rating (Human alphaherpesvirus 1 [2]): 1.5
2 | Nc1nc(O)c2ncn([C@@H]3C[C@H](CO)[C@@H](O)C3)c2n1 | 0.8 (≈ 3.02 µM) | >=4.6 | 3.7 | 95 (≈ 358 µM) | 96 | < 0.3 | -3.7 | 
3 | Nc1nc(N)c2nnn(C3CC(O)C(CO)C3)c2n1 (stereo unspecified) | 10 (≈ 37.7 µM) | 4 and 4.4 | 2.3 | > 100 |  | < 3.2 |  | T/C (Mus musculus [10]): 92%; Weight change (L1210 [11]): -0.7 g; MIC50 (Human alphaherpesvirus 1 [8]): 2 µg/mL (≈ 7.54 µM); T/C (Mus musculus [12]): 96%; Weight change (L1210 [13]): -1.1 g
4 | Nc1ccn([C@@H]2C[C@H](CO)[C@@H](O)[C@H]2O)c(=O)n1 (stereo in doubt; form 1) |  |  |  |  |  |  |  | MIC50 (Human alphaherpesvirus 1 [1]): 93 µg/mL and <32 µg/mL
5 | OCC1CC(n2cnc3c(O)ncnc32)C(O)C1O (stereo unspecified) |  |  |  |  |  |  |  | Virus rating (Vaccinia virus): 1.9; MIC50 (Human alphaherpesvirus 1 [1]; [27]): 97 µg/mL (≈ 364 µM); Virus rating (Human alphaherpesvirus 1 [2]): 2.1
6 | Nc1nc(Cl)c2nnn(C3CC(O)C(CO)C3)c2n1 (stereo unspecified) | 23 (≈ 80.8 µM) | 5 and 4.5 | 1.9 | 10 (≈ 35.1 µM) | 100 | < 1 | -3.4 | Weight change (L1210 [14]): -1.5 g; T/C (Mus musculus [15]): 118%; Weight change (L1210 [16]): -1 g; Weight change (L1210 [17]): -4.4 g; T/C (Mus musculus [18]): 105%; T/C (Mus musculus [19]): 78%; MIC50 (Human alphaherpesvirus 1 [8]): 1.6 µg/mL (≈ 5.62 µM)
7 | Nc1nc(O)c2nnn(C3CC(O)C(CO)C3)c2n1 (stereo unspecified) | 6.9 (≈ 25.9 µM) | 4.2 | 2.1 | > 100 | 100 | 0.6 (≈ 2.25 µM) | -2.4 | Weight change (L1210 [17]): -3.2 g; T/C (Mus musculus [19]): 104%
8 | Cc1cn(C2CC(CO)C(O)C2O)c(=O)[nH]c1=O (stereo unspecified) | 7 (≈ 27.3 µM) | 5.4 | 3.2 |  |  | 0.8 (≈ 3.12 µM) |  | 
9 | Nc1ncnc2c1ncn2[C@@H]1O[C@H](CO)[C@@H](O)[C@@H]1O [VIDARABINE] |  |  |  |  |  |  |  | Virus rating (Human alphaherpesvirus 2 [20]): 1.6; MIC50 (Human alphaherpesvirus 2 [21]): 6.4 µg/mL (≈ 23.9 µM); MIC50 (Human alphaherpesvirus 1 [22]): 6.4 µg/mL (≈ 23.9 µM); Virus rating (Human alphaherpesvirus 1 [23]): 2.5
10 | Nc1ncnc2c1ncn2[C@@H]1C[C@H](CO)[C@@H](O)[C@@H]1O |  |  |  |  |  |  |  | Virus rating (Vaccinia virus): 1.5 and 1.7; Virus rating (Human alphaherpesvirus 1 [2]): 2.2 and 3.5
11 | Nc1ccn([C@@H]2C[C@H](CO)[C@@H](O)[C@H]2O)c(=O)n1 (stereo in doubt; form 2) | 2.4 (≈ 9.95 µM) |  | 3.2 |  |  |  |  | Virus rating (Vaccinia virus): 0.9; MIC50 (Human alphaherpesvirus 1 [1]): 68 µg/mL (≈ 282 µM); Virus rating (Human alphaherpesvirus 1 [2]): 0.8
12 | Nc1nc(S)c2ncn(C3CC(O)C(CO)C3)c2n1 (stereo unspecified) | 32 (≈ 114 µM) | 4.9 | 1.7 | > 100 | 91 | < 3.2 | -0.2 | Weight change (L1210 [17]): 0.5 g; T/C (Mus musculus [19]): 108%
13 | Nc1nc(Cl)c2ncn(C3CC(O)C(CO)C3)c2n1 (stereo unspecified) | 37 (≈ 130 µM) | 1.9 | 2 | 62 (≈ 219 µM) | 106 | 8.1 (≈ 28.5 µM) | -1 | Weight change (L1210 [17]): -2.2 g; T/C (Mus musculus [19]): 106%
14 | Nc1nc(N)c2ncn(C3CC(O)C(CO)C3)c2n1 (stereo unspecified) | 2.4 (≈ 9.08 µM) | 4.5 | 2.9 | > 100 |  | 0.6 (≈ 2.27 µM) |  | Weight change (L1210 [24]): -2.8 g; Virus rating (Human alphaherpesvirus 1 [25]): 4.7; T/C (Mus musculus [10]): 79%; T/C (Mus musculus [26]): 104%; MIC50 (Human alphaherpesvirus 1 [8]): 0.3 µg/mL (≈ 1.14 µM); Weight change (L1210 [13]): -5.5 g
